Reference: ChEMBL document CHEMBL3861962 (Eur J Med Chem, 2016)
pIC50: −log10 of the molar value. Where a SMILES comes first, the peptide text is derived from it. [ ]: non-standard residue; d: D form.

How the values were obtained:
[1] = Drug level in human liver microsomes treated with bosentan at 5 uM in presence of NADPH after 30 mins by LC-MS/MS analysis; assay type: ADME; conditions: 0.5 h
Method in brief: (§1)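 Substrate at 5 μM final in 100 mM potassium phosphate, pH 7.4, incubated with human liver microsomes or baculovirus-expressed recombinant CYP3A4, 2D6 or 2C9. Reaction started with 1 mM NADPH and run 0, 15 and 30 min at 37 °C. Stopped with ice-cold acetonitrile containing labetalol internal standard, then centrifuged. Supernatant analysed by LC-MS/MS on a C18 column at 40 °C. Blank was enzyme without substrate.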

Cytochrome P450 3A4 [2] = molecular target: T1, Cytochrome P450 3A4 (Homo sapiens, UniProt P08684); assay: Drug level assessed as human recombinant CYP3A4-mediated compound formation treated with bosentan at 5 uM in presence of NADPH after 30 mins by LC-MS/MS analysis; assay type: ADME; conditions: recombinant enzyme, 0.5 h; method in brief: as §1
T1 sequence (P08684 whole entry): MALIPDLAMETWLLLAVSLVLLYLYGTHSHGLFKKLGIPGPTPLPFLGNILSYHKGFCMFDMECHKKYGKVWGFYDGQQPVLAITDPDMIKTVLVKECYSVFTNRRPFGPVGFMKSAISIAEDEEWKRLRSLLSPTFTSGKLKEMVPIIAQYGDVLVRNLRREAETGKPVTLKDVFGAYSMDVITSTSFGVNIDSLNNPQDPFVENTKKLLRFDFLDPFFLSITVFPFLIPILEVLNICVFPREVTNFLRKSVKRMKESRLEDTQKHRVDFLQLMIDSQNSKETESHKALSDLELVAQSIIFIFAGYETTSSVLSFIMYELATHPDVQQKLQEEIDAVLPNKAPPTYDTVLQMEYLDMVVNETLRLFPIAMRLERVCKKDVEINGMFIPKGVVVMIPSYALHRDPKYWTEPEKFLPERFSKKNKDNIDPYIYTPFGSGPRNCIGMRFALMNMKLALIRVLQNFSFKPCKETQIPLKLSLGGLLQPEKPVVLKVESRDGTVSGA

[3] = Retention time of the compound; assay type: physicochemical
Cytochrome P450 2C9 [4] = molecular target: T2, Cytochrome P450 2C9 (Homo sapiens, UniProt P11712); assay: Drug level assessed as human recombinant CYP2C9-mediated compound formation treated with bosentan at 5 uM in presence of NADPH after 30 mins by LC-MS/MS analysis; assay type: ADME; conditions: recombinant enzyme, 0.5 h; method in brief: as §1
T2 sequence (P11712 whole entry): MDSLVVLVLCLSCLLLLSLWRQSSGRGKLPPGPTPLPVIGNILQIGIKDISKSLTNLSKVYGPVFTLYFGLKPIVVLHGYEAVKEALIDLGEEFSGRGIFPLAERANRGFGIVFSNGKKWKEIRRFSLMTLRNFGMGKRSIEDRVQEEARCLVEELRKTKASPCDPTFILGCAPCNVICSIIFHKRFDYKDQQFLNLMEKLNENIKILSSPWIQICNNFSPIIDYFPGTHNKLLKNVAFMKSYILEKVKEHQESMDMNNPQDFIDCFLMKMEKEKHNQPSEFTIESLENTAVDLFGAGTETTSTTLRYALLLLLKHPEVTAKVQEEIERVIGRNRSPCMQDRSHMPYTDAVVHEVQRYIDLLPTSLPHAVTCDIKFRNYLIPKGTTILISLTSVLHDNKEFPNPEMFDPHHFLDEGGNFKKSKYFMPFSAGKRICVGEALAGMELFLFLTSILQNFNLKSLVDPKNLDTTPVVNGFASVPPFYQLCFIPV

Endothelin-1 receptor = molecular target: T3, Endothelin-1 receptor (Homo sapiens, UniProt P25101); assay: Antagonist activity at ETA receptor in human SKNMC cells assessed as inhibition of endothelin-1-mediated Ca2+ mobilization by fura-2/AM dye-based spectrofluorimetric method
T3 sequence (P25101 whole entry): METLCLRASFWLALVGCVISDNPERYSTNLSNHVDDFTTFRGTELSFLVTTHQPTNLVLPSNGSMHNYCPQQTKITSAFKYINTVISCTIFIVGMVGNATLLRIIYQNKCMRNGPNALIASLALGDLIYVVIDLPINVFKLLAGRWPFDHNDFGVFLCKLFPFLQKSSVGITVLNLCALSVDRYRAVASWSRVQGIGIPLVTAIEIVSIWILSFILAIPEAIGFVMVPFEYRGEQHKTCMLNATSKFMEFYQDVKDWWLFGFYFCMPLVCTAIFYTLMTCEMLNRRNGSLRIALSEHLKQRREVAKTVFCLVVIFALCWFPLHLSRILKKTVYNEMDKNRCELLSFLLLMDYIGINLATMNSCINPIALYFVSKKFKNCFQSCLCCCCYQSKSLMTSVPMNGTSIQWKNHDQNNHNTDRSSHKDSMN

[5] = molecular target: T4, Endothelin receptor type B (Homo sapiens, UniProt P24530); assay: (§2) Antagonist activity at ETB receptor in human BSMC assessed as inhibition of endothelin-1 or 3-mediated Ca2+ mobilization preincubated for 5 mins followed by endothelin-1 or 3 addition by fura-2/AM dye-based spectrofluorimetric method; assay type: functional
T4 sequence (P24530 whole entry): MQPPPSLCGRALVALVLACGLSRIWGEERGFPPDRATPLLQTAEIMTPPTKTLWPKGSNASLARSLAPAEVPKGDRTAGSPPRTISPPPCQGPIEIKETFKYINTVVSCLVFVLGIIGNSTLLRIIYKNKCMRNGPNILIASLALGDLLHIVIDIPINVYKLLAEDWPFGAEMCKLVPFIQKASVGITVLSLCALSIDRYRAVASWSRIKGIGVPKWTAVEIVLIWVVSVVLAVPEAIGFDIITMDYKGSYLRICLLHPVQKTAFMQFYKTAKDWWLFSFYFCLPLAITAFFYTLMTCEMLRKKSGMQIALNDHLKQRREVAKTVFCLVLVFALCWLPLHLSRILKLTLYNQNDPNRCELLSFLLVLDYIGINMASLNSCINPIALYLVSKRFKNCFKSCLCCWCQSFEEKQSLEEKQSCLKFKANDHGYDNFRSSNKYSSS

[6] = molecular target: T5, Endothelin receptor type B (Homo sapiens) (UniProt P24530); assay: as §2; assay type: functional
T5 sequence (whole entry): T4 sequence (P24530 whole entry)

Cytochrome P450 2C9 [7] = molecular target: T2, Cytochrome P450 2C9; assay: Drug level assessed as human recombinant CYP2C9-mediated compound formation treated with 4-(tert-Butyl)-N-(6-ethoxy-5-(2-methoxyphenoxy)-[2,2'-bipyrimidin]-4-yl)benzenesulfonamide at 5 uM in presence of NADPH after 30 mins by LC-MS/MS analysis; assay type: ADME; conditions: recombinant enzyme, 0.5 h; method in brief: as §1
[8] = Drug level in human liver microsomes treated with 4-(tert-Butyl)-N-(6-ethoxy-5-(2-methoxyphenoxy)-[2,2'-bipyrimidin]-4-yl)benzenesulfonamide at 5 uM in presence of NADPH after 30 mins by LC-MS/MS analysis; assay type: ADME; conditions: 0.5 h; method in brief: as §1
Cytochrome P450 3A4 [9] = molecular target: T1, Cytochrome P450 3A4; assay: Drug level assessed as human recombinant CYP3A4-mediated compound formation treated with 4-(tert-Butyl)-N-(6-ethoxy-5-(2-methoxyphenoxy)-[2,2'-bipyrimidin]-4-yl)benzenesulfonamide at 5 uM in presence of NADPH after 30 mins by LC-MS/MS analysis; assay type: ADME; conditions: recombinant enzyme, 0.5 h; method in brief: as §1
[10] = Drug metabolism in human liver microsomes assessed as formation of 4-(1-hydroxy-2-methylpropan-2-yl)-N-(6-(2-hydroxyethoxy)-5-(2-hydroxyphenoxy)-2,2'-bipyrimidin-4-yl)benzenesulfonamide at 5 uM in presence of NADPH after 30 mins by LC-MS/MS analysis; assay type: ADME; conditions: 0.5 h; method in brief: as §1
Cytochrome P450 3A4 [11] = molecular target: T1, Cytochrome P450 3A4; assay: Drug metabolism assessed as human recombinant CYP3A4-mediated formation of 4-tert-butyl-N-(6-(2-hydroxyethoxy)-5-(2-hydroxyphenoxy)-2,2'-bipyrimidin-4-yl)benzenesulfonamide at 5 uM in presence of NADPH after 30 mins by LC-MS/MS analysis; assay type: ADME; conditions: recombinant enzyme, 0.5 h; method in brief: as §1
[12] = Metabolic stability in human liver microsomes assessed as parent compound remaining at 5 uM in presence of NADPH after 30 mins by LC-MS/MS analysis; assay type: ADME; conditions: read-out: Stability
Method in brief: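 Pooled human liver microsomes in 100 mM potassium phosphate, pH 7.4, with test compound at 5 μM final. Reaction started with 1 mM NADPH (final) and run at 37 °C in a shaking water bath for 0, 15 and 30 min. Stopped with an equal volume of ice-cold acetonitrile containing 0.6 μM labetalol as internal standard. Protein was spun out and the supernatant analysed by LC-MS/MS. Blank had no compound.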

Cytochrome P450 3A4 [13] = molecular target: T1, Cytochrome P450 3A4; assay: Drug metabolism assessed as human recombinant CYP3A4-mediated formation of 4-(1-hydroxy-2-methylpropan-2-yl)-N-(6-(2-hydroxyethoxy)-5-(2-methoxyphenoxy)-2,2'-bipyrimidin-4-yl)benzenesulfonamide at 5 uM in presence of NADPH after 30 mins by LC-MS/MS analysis; assay type: ADME; conditions: recombinant enzyme, 0.5 h; method in brief: as §1
Cytochrome P450 2C9 [14] = molecular target: T2, Cytochrome P450 2C9; assay: Drug metabolism assessed as human recombinant CYP2C9-mediated metabolite formation by measuring parent compound remaining at 5 uM in presence of NADPH after 30 mins by LC-MS/MS analysis; assay type: ADME; conditions: recombinant enzyme, 0.5 h; method in brief: as §1
[15] = Cytotoxicity against CHOK1 cells assessed as decrease in cell viability after 24 hrs by MTT assay; assay type: toxicity, cell-based, Cricetulus griseus; conditions: Chinese hamster, CHO-K1 cells
Method in brief: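 CHO-k1 cells grown in phenol-red-free DMEM/F-12 with 10% FBS, seeded at 20,000 cells/well and allowed to attach overnight. Exposure was 24 h to 0.1–200 μM, with DMSO as vehicle control. MTT at 1 mg/mL for 3 h at 37 °C, formazan dissolved in DMSO, absorbance read at 570 nm. Data given as % OD of vehicle control; IC50 taken from dose–response curve fits.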

Cytochrome P450 3A4 [16] = molecular target: T1, Cytochrome P450 3A4; assay: Drug metabolism assessed as human recombinant CYP3A4-mediated metabolite formation by measuring parent compound remaining at 5 uM in presence of NADPH after 30 mins by LC-MS/MS analysis; assay type: ADME; conditions: recombinant enzyme, 0.5 h; method in brief: as §1
[17] = Drug metabolism in human liver microsomes assessed as formation of 4-(1-hydroxy-2-methylpropan-2-yl)-N-(6-(2-hydroxyethoxy)-5-(2-methoxyphenoxy)-2,2'-bipyrimidin-4-yl)benzenesulfonamide at 5 uM in presence of NADPH after 30 mins by LC-MS/MS analysis; assay type: ADME; conditions: 0.5 h; method in brief: as §1
[18] = Drug metabolism in human liver microsomes assessed as formation of 4-tert-butyl-N-(6-(2-hydroxyethoxy)-5-(2-hydroxyphenoxy)-2,2'-bipyrimidin-4-yl)benzenesulfonamide at 5 uM in presence of NADPH after 30 mins by LC-MS/MS analysis; assay type: ADME; conditions: 0.5 h; method in brief: as §1
Cytochrome P450 2C9 [19] = molecular target: T2, Cytochrome P450 2C9; assay: Drug metabolism assessed as human recombinant CYP2C9-mediated formation of 4-(1-hydroxy-2-methylpropan-2-yl)-N-(6-(2-hydroxyethoxy)-5-(2-methoxyphenoxy)-2,2'-bipyrimidin-4-yl)benzenesulfonamide at 5 uM in presence of NADPH after 30 mins by LC-MS/MS analysis; assay type: ADME; conditions: recombinant enzyme, 0.5 h; method in brief: as §1
Cytochrome P450 3A4 [20] = molecular target: T1, Cytochrome P450 3A4; assay: Drug metabolism assessed as human recombinant CYP3A4-mediated formation of 4-(1-hydroxy-2-methylpropan-2-yl)-N-(6-(2-hydroxyethoxy)-5-(2-hydroxyphenoxy)-2,2'-bipyrimidin-4-yl)benzenesulfonamide at 5 uM in presence of NADPH after 30 mins by LC-MS/MS analysis; assay type: ADME; conditions: recombinant enzyme, 0.5 h; method in brief: as §1
Cytochrome P450 2D6 = Cytochrome P450 2D6 (Homo sapiens, UniProt P10635); assay: Drug metabolism assessed as human recombinant CYP2D6-mediated metabolite formation by measuring parent compound remaining at 5 uM in presence of NADPH after 30 mins by LC-MS/MS analysis; assay type: ADME; conditions: recombinant enzyme, 0.5 h; method in brief: as §1
Chain of Cytochrome P450 2D6 (P10635 whole entry): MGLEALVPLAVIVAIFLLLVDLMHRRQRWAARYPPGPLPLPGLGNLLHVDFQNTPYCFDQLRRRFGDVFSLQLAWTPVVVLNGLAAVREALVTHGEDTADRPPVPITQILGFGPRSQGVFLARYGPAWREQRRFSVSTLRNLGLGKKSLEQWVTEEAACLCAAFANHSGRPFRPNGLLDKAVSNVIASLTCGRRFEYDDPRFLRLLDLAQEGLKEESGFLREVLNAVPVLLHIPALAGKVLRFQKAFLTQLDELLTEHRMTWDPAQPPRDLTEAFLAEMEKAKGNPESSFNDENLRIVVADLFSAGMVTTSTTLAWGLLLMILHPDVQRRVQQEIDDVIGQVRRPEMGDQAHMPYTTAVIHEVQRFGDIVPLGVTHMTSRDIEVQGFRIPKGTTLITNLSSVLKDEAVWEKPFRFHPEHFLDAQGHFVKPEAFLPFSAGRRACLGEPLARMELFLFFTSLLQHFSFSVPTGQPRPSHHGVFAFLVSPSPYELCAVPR

For `COc1ccccc1Oc1c(NS(=O)(=O)c2ccc(C(C)(C)CO)cc2)nc(-c2ncccn2)nc1OCCO`, which Drug metabolism [1] is on record?
Its Drug metabolism is “Metabolite_Detected”.

And the Drug metabolism (Cytochrome P450 3A4 [2])?
The Drug metabolism was “Metabolite_Detected”.

What about the Retention_time [3] of the same molecule?
Its Retention_time is 3.79 min.

What about the Drug metabolism (Cytochrome P450 2C9 [4]) of the same molecule?
Its Drug metabolism is “Metabolite_Detected”.

With `CC(C)C[C@@H]1NC(=O)[C@@H](C(C)C)NC(=O)[C@@H]2CCCN2C(=O)[C@@H](CC(=O)O)NC(=O)[C@@H](Cc2c[nH]c3ccccc23)NC1=O` [BQ-123] (cyclo(L[dW][dD]P[dV])) as the molecule, how does the pIC50 (Endothelin-1 receptor) read?
The pIC50 was 9.21.

With `CCCC[C@@H](NC(=O)[C@@H](Cc1cn(C(=O)OC)c2ccccc12)NC(=O)[C@H](CC(C)(C)C)NC(=O)N1[C@H](C)CCC[C@@H]1C)C(=O)O` as the molecule, how does the pIC50 [5] read?
The pIC50 was 9.39.

What about the Kb [6] of the same molecule?
The Kb was 0.5 nM.

Which Drug metabolism (Cytochrome P450 2C9 [7]) does the source give for `CCOc1nc(-c2ncccn2)nc(NS(=O)(=O)c2ccc(C(C)(C)CO)cc2)c1Oc1ccccc1OC` here?
The Drug metabolism was “Metabolite_Detected”.

And the Drug metabolism [8]?
Its Drug metabolism is “Metabolite_Detected”.

And the Drug metabolism (Cytochrome P450 3A4 [9])?
The Drug metabolism was “Metabolite_Detected”.

What about the Retention_time [3] of the same molecule?
The Retention_time was 4.99 min.

Which Drug metabolism [10] does the source give for `COc1ccccc1Oc1c(NS(=O)(=O)c2ccc(C(C)(C)C)cc2)nc(-c2ncccn2)nc1OCCO` [BOSENTAN] here?
Its Drug metabolism is “Metabolite_Detected”.

And the Drug metabolism (Cytochrome P450 3A4 [11])?
The Drug metabolism was “Metabolite_Detected”.

And the remaining at 0.5 h, 5 µM [12]?
The remaining at 0.5 h, 5 µM was 91.6%.

What about the Drug metabolism (Cytochrome P450 3A4 [13]) of the same molecule?
The Drug metabolism was “Metabolite_Detected”.

And the Stability (Cytochrome P450 2C9 [14])?
Its Stability is 75.8%.

What about the Retention_time [3] of the same molecule?
Its Retention_time is 5.1 min.

And the IC50 at 24 h [15]?
Its IC50 at 24 h is 196000 nM.

What about the Stability (Cytochrome P450 3A4 [16]) of the same molecule?
Its Stability is 20.9%.

What about the Drug metabolism [17] of the same molecule?
Its Drug metabolism is “Metabolite_Detected”.

And the Drug metabolism [18]?
The Drug metabolism was “Metabolite_Detected”.

And the Drug metabolism (Cytochrome P450 2C9 [19])?
Its Drug metabolism is “Metabolite_Detected”.

And the Drug metabolism (Cytochrome P450 3A4 [20])?
Its Drug metabolism is “Metabolite_Detected”.

What about the Stability (Cytochrome P450 2D6) of the same molecule?
The Stability was over 99%.
